{"source": "ChEMBL document CHEMBL1125212", "about": "“Dual-action cephalosporins: cephalosporin 3'-quinolone carbamates” (J Med Chem, 1991)", "key": {"Escherichia coli [1]": {"tested_on": "Escherichia coli", "assay": "The compound was evaluated for the inhibition of [14C]- Pen G binding to Escherichia coli UB1005 PBP1a 90 kDa.", "type": "functional", "summary_of_the_method": "(§1)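 Penicillin-binding protein assay using solubilized membranes from sonicated E. coli UB1005. Binding was read as inhibition of [14C]penicillin G binding to the PBPs.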"}, "Escherichia coli [2]": {"tested_on": "Escherichia coli", "assay": "The compound was evaluated for the inhibition of [14C]- Pen G binding to Escherichia coli UB1005 PBP1b 90 kDa.", "type": "functional", "summary_of_the_method": "as §1"}, "Escherichia coli [3]": {"tested_on": "Escherichia coli", "assay": "The compound was evaluated for the inhibition of [14C]- Pen G binding to Escherichia coli UB1005 PBP2 66 kDa.", "type": "functional", "summary_of_the_method": "as §1"}, "Escherichia coli [4]": {"tested_on": "Escherichia coli", "assay": "The compound was evaluated for the inhibition of [14C]- Pen G binding to Escherichia coli UB1005 PBP3 60 kDa.", "type": "functional", "summary_of_the_method": "as §1"}, "Escherichia coli [5]": {"tested_on": "Escherichia coli", "assay": "Minimum inhibitory concentration for inhibition of [14C]- Pen G binding to Escherichia coli UB1005.", "type": "functional", "summary_of_the_method": "as §1"}, "Enterococcus faecalis": {"tested_on": "Enterococcus faecalis", "assay": "The compound was tested in vitro for minimum inhibitory concentration against Enterococcus faecalis ATCC 29212", "type": "functional", "summary_of_the_method": "(§2)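 Agar dilution on Mueller-Hinton agar using 2-fold serial dilutions, giving final 128 to 0.0156 μg/mL (extended to 0.000977 μg/mL where needed). Inoculum was overnight broth culture diluted 100-fold, about 3×10^4 CFU/spot, applied by replicator. MIC read after overnight incubation at 36 °C.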"}, "Escherichia coli [6]": {"tested_on": "Escherichia coli", "assay": "The compound was evaluated for the inhibition of [14C]- Pen G binding to Escherichia coli UB1005 penicillin-binding protein 1b 90 kDa.", "summary_of_the_method": "(§3)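 Membranes from sonicated E. coli UB1005 were solubilized. Binding to penicillin-binding proteins was measured as inhibition of [14C]penicillin G binding.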"}, "Escherichia coli [7]": {"tested_on": "Escherichia coli", "assay": "The compound was tested in vitro for minimum inhibitory concentration against Escherichia coli 257", "type": "functional", "summary_of_the_method": "as §2"}, "Escherichia coli [8]": {"tested_on": "Escherichia coli", "assay": "The compound was evaluated for the inhibition of [14C]- Pen G binding to Escherichia coli UB1005 penicillin-binding protein 2 66 kDa.", "summary_of_the_method": "as §3"}, "Mus musculus [9]": {"species": "Mus musculus", "assay": "Effective dose against mouse infected with Staphylococcus aureus 753 (MR) (LDs-6)", "type": "functional", "summary_of_the_method": "(§4)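 Mouse protection test in CD1 Swiss albino mice (18-20 g) given an intraperitoneal challenge (0.5 mL of diluted culture), expressed as a multiple of LD50. A single subcutaneous dose of 1.0 mL test solution was given at the dorsal neck base within 5 min of infection. Dose range 250 to 0.05 mg/kg. Six mice per group. ED50 (protective dose) by Reed-Muench.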"}, "Mus musculus [10]": {"species": "Mus musculus", "assay": "Effective dose against mouse infected with Streptococcus pneumoniae 6301(LDs-5623)", "type": "functional", "summary_of_the_method": "as §4"}, "Micrococcus luteus": {"tested_on": "Micrococcus luteus", "assay": "The compound was tested in vitro for minimum inhibitory concentration against Micrococcus luteus ATCC 9341", "type": "functional", "summary_of_the_method": "as §2"}, "Pseudomonas aeruginosa [11]": {"tested_on": "Pseudomonas aeruginosa", "assay": "The compound was tested in vitro for minimum inhibitory concentration against Pseudomonas aeruginosa 18S/H", "type": "functional", "summary_of_the_method": "as §2"}, "Proteus mirabilis": {"tested_on": "Proteus mirabilis", "assay": "The compound was tested in vitro for minimum inhibitory concentration against Proteus mirabilis 90", "type": "functional", "summary_of_the_method": "(§5)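 Proteus MICs by agar dilution on Mueller-Hinton medium containing 3% agar. Serial 2-fold dilutions gave final 128 to 0.0156 μg/mL (further to 0.000977 μg/mL). Inoculum was overnight broth diluted 100-fold, about 3×10^4 CFU/spot. Plates read after overnight incubation at 36 °C.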"}, "Streptococcus pyogenes": {"tested_on": "Streptococcus pyogenes", "assay": "The compound was tested in vitro for minimum inhibitory concentration against Streptococcus pyogenes", "type": "functional", "summary_of_the_method": "(§6)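 Streptococci tested by agar dilution on brain heart infusion agar with 20 units/mL bovine liver catalase. Final drug range 128 to 0.0156 μg/mL by 2-fold steps, extended to 0.000977 μg/mL when required. Inoculum about 3×10^4 CFU/spot from overnight broth diluted 100-fold. MIC after overnight incubation at 36 °C.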"}, "Escherichia coli [12]": {"tested_on": "Escherichia coli", "assay": "Minimum inhibitory concentration for inhibition of [14C]- Pen G binding to Escherichia coli UB1005", "type": "functional", "summary_of_the_method": "as §3"}, "Klebsiella pneumoniae": {"tested_on": "Klebsiella pneumoniae", "assay": "The compound was tested in vitro for minimum inhibitory concentration against Klebsiella pneumoniae A", "type": "functional", "summary_of_the_method": "as §2"}, "Proteus vulgaris": {"tested_on": "Proteus vulgaris", "assay": "The compound was tested in vitro for minimum inhibitory concentration against Proteus vulgaris 1028 BC", "type": "functional", "summary_of_the_method": "as §5"}, "Escherichia coli [13]": {"tested_on": "Escherichia coli", "assay": "The compound was evaluated for the inhibition of [14C]- Pen G binding to Escherichia coli UB1005 penicillin-binding protein 1a 90 kDa.", "summary_of_the_method": "as §3"}, "Staphylococcus aureus [14]": {"tested_on": "Staphylococcus aureus", "assay": "The compound was tested in vitro for minimum inhibitory concentration against Staphylococcus aureus smith", "type": "functional", "summary_of_the_method": "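Agar dilution MIC on Mueller-Hinton agar. Compounds were serially diluted 2-fold in water; final agar concentrations ran from 128 to 0.0156 μg/mL, extended to 0.000977 μg/mL for very active compounds. Spots were inoculated by replicator with overnight broth cultures diluted 100-fold, about 3×10^4 CFU/spot. MIC was read after overnight incubation at 36 °C.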"}, "Staphylococcus aureus [15]": {"tested_on": "Staphylococcus aureus", "assay": "The compound was tested in vitro for minimum inhibitory concentration against Staphylococcus aureus 753", "type": "functional, staphylococcus aureus smith", "summary_of_the_method": "as §2"}, "Escherichia coli [16]": {"tested_on": "Escherichia coli", "assay": "The compound was tested in vitro for minimum inhibitory concentration against Escherichia coli ATCC 25922", "type": "functional", "summary_of_the_method": "as §2"}, "Escherichia coli [17]": {"tested_on": "Escherichia coli", "assay": "The compound was evaluated for the inhibition of [14C]- Pen G binding to Escherichia coli UB1005 penicillin-binding protein 3 60 kDa.", "summary_of_the_method": "as §3"}, "Staphylococcus aureus [18]": {"tested_on": "Staphylococcus aureus", "assay": "The compound was tested in vitro for minimum inhibitory concentration against Staphylococcus aureus 67-0", "type": "functional", "summary_of_the_method": "as §2"}, "Streptococcus pneumoniae": {"tested_on": "Streptococcus pneumoniae", "assay": "The compound was tested in vitro for minimum inhibitory concentration against Streptococcus pneumoniae 6301", "type": "functional", "summary_of_the_method": "as §6"}, "Mus musculus [19]": {"species": "Mus musculus", "assay": "Effective dose against mouse infected with Pseudomonas aeruginosa 8780 (LDs-240)", "type": "functional", "summary_of_the_method": "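CD1 Swiss albino mice (18-20 g) infected intraperitoneally with 0.5 mL of diluted bacterial suspension. Challenge expressed as a multiple of LD50. Drug given subcutaneously at the dorsal neck base within 5 min of infection (1.0 mL), with a second treatment 3 h after infection. Dose range 250 to 0.05 mg/kg. Six mice per group. ED50 by the Reed-Muench method.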"}, "Pseudomonas aeruginosa [20]": {"tested_on": "Pseudomonas aeruginosa", "assay": "The compound was tested in vitro for minimum inhibitory concentration against Pseudomonas aeruginosa 8780", "type": "functional", "summary_of_the_method": "as §2"}, "Serratia marcescens": {"tested_on": "Serratia marcescens", "assay": "The compound was tested in vitro for minimum inhibitory concentration against Serratia marcescens 1071", "type": "functional", "summary_of_the_method": "as §2"}, "Escherichia coli [21]": {"tested_on": "Escherichia coli", "assay": "The compound was tested in vitro for minimum inhibitory concentration against Escherichia coli TEM-1", "type": "functional", "summary_of_the_method": "as §2"}, "Citrobacter freundii": {"tested_on": "Citrobacter freundii", "assay": "The compound was tested in vitro for minimum inhibitory concentration against Citrobacter Freundii BS-16", "type": "functional", "summary_of_the_method": "as §2"}, "Enterobacter cloacae": {"tested_on": "Enterobacter cloacae", "assay": "The compound was tested in vitro for minimum inhibitory concentration against Enterobacter cloacae P99", "type": "functional"}}, "data": [{"smiles": "CC(C)(O/N=C(\\C(=O)N[C@@H]1C(=O)N2C(C(=O)[O-])=C(C[n+]3ccccc3)CS[C@H]12)c1csc(N)n1)C(=O)O", "note": "[CEFTAZIDIME]", "values": [{"measurement": "Inhibitory concentration", "setting": "Escherichia coli [1]", "value": 10, "unit": "µg/mL"}, {"measurement": "Inhibitory concentration", "setting": "Escherichia coli [2]", "value": 10, "unit": "µg/mL"}, {"measurement": "Inhibitory concentration", "setting": "Escherichia coli [3]", "value": "> 100", "unit": "µg/mL"}, {"measurement": "Inhibitory concentration", "setting": "Escherichia coli [4]", "value": 0.5, "unit": "µg/mL"}, {"measurement": "MIC", "setting": "Escherichia coli [5]", "value": 0.1, "unit": "µg/mL"}]}, {"smiles": "CO/N=C(\\C(=O)N[C@@H]1C(=O)N2C(C(=O)O)=C(COC(C)=O)CS[C@H]12)c1csc(N)n1", "note": "[CEFOTAXIME]", "values": [{"measurement": "MIC", "setting": "Enterococcus faecalis", "value": 0.25, "unit": "µg/mL"}, {"measurement": "Inhibitory concentration", "setting": "Escherichia coli [6]", "value": 0.5, "unit": "µg/mL"}, {"measurement": "MIC", "setting": "Escherichia coli [7]", "value": 0.031, "unit": "µg/mL"}, {"measurement": "Inhibitory concentration", "setting": "Escherichia coli [8]", "value": 100, "unit": "µg/mL"}, {"measurement": "ED50", "setting": "Mus musculus [9]", "value": "> 100", "unit": "mg/kg"}, {"measurement": "ED50", "setting": "Mus musculus [10]", "value": 15, "unit": "mg/kg"}, {"measurement": "MIC", "setting": "Micrococcus luteus", "value": 0.031, "unit": "µg/mL"}, {"measurement": "MIC", "setting": "Pseudomonas aeruginosa [11]", "value": 128, "unit": "µg/mL"}, {"measurement": "MIC", "setting": "Proteus mirabilis", "value": "< 0.016", "unit": "µg/mL"}, {"measurement": "MIC", "setting": "Streptococcus pyogenes", "value": "< 0.016", "unit": "µg/mL"}, {"measurement": "MIC", "setting": "Escherichia coli [12]", "value": 0.06, "unit": "µg/mL"}, {"measurement": "MIC", "setting": "Klebsiella pneumoniae", "value": 0.031, "unit": "µg/mL"}, {"measurement": "MIC", "setting": "Proteus vulgaris", "value": "> 128", "unit": "µg/mL"}, {"measurement": "Inhibitory concentration", "setting": "Escherichia coli [13]", "value": "< 0.1", "unit": "µg/mL"}, {"measurement": "MIC", "setting": "Staphylococcus aureus [14]", "value": 2, "unit": "µg/mL"}, {"measurement": "MIC", "setting": "Staphylococcus aureus [15]", "value": "> 128", "unit": "µg/mL"}, {"measurement": "MIC", "setting": "Escherichia coli [16]", "value": 0.063, "unit": "µg/mL"}, {"measurement": "Inhibitory concentration", "setting": "Escherichia coli [17]", "value": "< 0.1", "unit": "µg/mL"}, {"measurement": "MIC", "setting": "Staphylococcus aureus [18]", "value": "> 128", "unit": "µg/mL"}, {"measurement": "MIC", "setting": "Streptococcus pneumoniae", "value": "< 0.016", "unit": "µg/mL"}, {"measurement": "ED50", "setting": "Mus musculus [19]", "value": "> 100", "unit": "mg/kg"}, {"measurement": "MIC", "setting": "Pseudomonas aeruginosa [20]", "value": 16, "unit": "µg/mL"}, {"measurement": "MIC", "setting": "Serratia marcescens", "value": 32, "unit": "µg/mL"}, {"measurement": "MIC", "setting": "Escherichia coli [21]", "value": 0.063, "unit": "µg/mL"}, {"measurement": "MIC", "setting": "Citrobacter freundii", "value": 32, "unit": "µg/mL"}, {"measurement": "MIC", "setting": "Enterobacter cloacae", "value": 64, "unit": "µg/mL"}]}, {"smiles": "CCN1CCN(C(=O)N[C@@H](C(=O)N[C@@H]2C(=O)N3C(C(=O)O)=C(CSc4nnnn4C)CS[C@H]23)c2ccc(O)cc2)C(=O)C1=O", "note": "[CEFOPERAZONE]", "values": [{"measurement": "Inhibitory concentration", "setting": "Escherichia coli [1]", "value": 10, "unit": "µg/mL"}, {"measurement": "Inhibitory concentration", "setting": "Escherichia coli [2]", "value": 10, "unit": "µg/mL"}, {"measurement": "Inhibitory concentration", "setting": "Escherichia coli [3]", "value": 2, "unit": "µg/mL"}, {"measurement": "Inhibitory concentration", "setting": "Escherichia coli [4]", "value": "< 0.1", "unit": "µg/mL"}, {"measurement": "MIC", "setting": "Escherichia coli [5]", "value": 1, "unit": "µg/mL"}]}]}
